pIC50: −log10 of the molar value. Activity calls are given as the source filed them. No cut-off for these calls is given here.
Experiments:
[1] = tested on: T1, Thioredoxin reductase 1, cytoplasmic (Rattus norvegicus), O89049 [U498C]; assay: Binding affinity to NADPH-reduced rat recombinant TrxR1 U498C mutant after 30 mins by SDS-PAGE
T1 sequence (whole entry): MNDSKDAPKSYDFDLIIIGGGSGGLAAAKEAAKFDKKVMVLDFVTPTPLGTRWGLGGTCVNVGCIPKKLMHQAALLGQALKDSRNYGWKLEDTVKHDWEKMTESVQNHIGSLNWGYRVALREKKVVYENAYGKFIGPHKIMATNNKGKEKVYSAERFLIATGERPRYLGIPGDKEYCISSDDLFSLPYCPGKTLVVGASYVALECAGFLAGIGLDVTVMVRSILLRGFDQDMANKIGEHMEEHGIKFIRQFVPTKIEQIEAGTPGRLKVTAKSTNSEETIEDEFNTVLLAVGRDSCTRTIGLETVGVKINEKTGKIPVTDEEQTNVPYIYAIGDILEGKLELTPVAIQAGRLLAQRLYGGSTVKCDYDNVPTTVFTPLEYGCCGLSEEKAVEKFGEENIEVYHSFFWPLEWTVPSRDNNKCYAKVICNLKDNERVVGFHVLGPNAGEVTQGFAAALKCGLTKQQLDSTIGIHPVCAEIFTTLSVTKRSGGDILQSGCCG
How it was run: (§1)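 Proteins were reduced, then incubated with the labelling compound for 30 min at room temperature. Samples were separated by SDS-PAGE. The gel was imaged by fluorescence and then stained with Coomassie Blue.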

[2] = species on record: Rattus norvegicus; assay: Binding affinity to NADPH-reduced rat recombinant wild type TrxR after 30 mins by SDS-PAGE; how it was run: as §1
[3] = tested on: HepG2; assay: Cytotoxicity against human HepG2 cells assessed as inhibition of proliferation after 48 hrs by MTT assay; type: functional, cell-based; conditions: HepG2, 48 h
[4] = tested on: HL-60; assay: Cytotoxicity against human HL60 cells assessed as inhibition of proliferation after 72 hrs by MTT assay; type: functional, cell-based; conditions: HL-60, 72 h
[5] = tested on: HeLa; assay: Cytotoxicity against human HeLa cells assessed as inhibition of proliferation after 48 hrs by MTT assay; type: functional, cell-based
[6] = tested on: HL-60; assay: Cytotoxicity against human HL60 cells assessed as inhibition of proliferation after 48 hrs by MTT assay; type: functional, cell-based; conditions: HL-60, 48 h
[7] = Cytotoxicity against human […] cells assessed as inhibition of proliferation after 48 hrs by MTT assay; type: functional, cell-based

Row | SMILES | Activity [1] | Activity [2] | pIC50 [3] | pIC50 [4] | pIC50 [5] | pIC50 [6] | pIC50 [7]
1 | Nc1ccc2c3c(cccc13)C(=O)N(CCCCCC(=O)Nc1ccc([As](O)O)cc1)C2=O | Active | Active |  |  |  |  | 
2 | Nc1ccc2c3c(cccc13)C(=O)N(CCCCCC(=O)Nc1ccc([As]3SCCCS3)cc1)C2=O | Active | inactive |  |  |  |  | 
3 | Nc1ccc([As](=O)(O)O)cc1 [ARSANILIC ACID] |  |  | < 5.00 | < 5.00 | < 5.00 | < 5.00 | < 5.00
4 | O=[As][As+](=O)[O-] (centres undefined) [ARSENIC TRIOXIDE] |  |  | < 5.00 | 5.24 | < 5.00 | 5.19 | < 5.00

From ChEMBL document CHEMBL3286196 (J Med Chem, 2014)
